Data set [1] has as its target Mitogen-activated protein kinase 8 (Homo sapiens, UniProt P45983). Description: Inhibition of c-Jun N-terminal kinase (Jnk). Summed up:
(§1)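 Substrate phosphorylation measured in an in vitro assay with purified enzyme; IC50 values in µmol/L.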

The target in data set [2] is Tyrosine-protein kinase ABL (Homo sapiens, UniProt P00519+P42684). Description: Inhibition of Abl tyrosine kinase. Format: protein assay. Summed up: as §1
Data set [3] concerns the target Proto-oncogene tyrosine-protein kinase Src (Homo sapiens, UniProt P12931). The data set is described as follows: Inhibition of Src protein tyrosine kinase. Summed up:
as §1

The target of data set [4] is Mitogen-activated protein kinase; ERK1/ERK2 (Homo sapiens, UniProt P27361+P28482). The data set is described as follows: Inhibition of Extracellular signal-regulated kinase (Erk). Format: protein assay. Summed up: as §1
Data set [5] has as its target T1, Receptor-type tyrosine-protein kinase FLT3 (Homo sapiens, UniProt P36888).
T1 sequence (P36888 whole entry): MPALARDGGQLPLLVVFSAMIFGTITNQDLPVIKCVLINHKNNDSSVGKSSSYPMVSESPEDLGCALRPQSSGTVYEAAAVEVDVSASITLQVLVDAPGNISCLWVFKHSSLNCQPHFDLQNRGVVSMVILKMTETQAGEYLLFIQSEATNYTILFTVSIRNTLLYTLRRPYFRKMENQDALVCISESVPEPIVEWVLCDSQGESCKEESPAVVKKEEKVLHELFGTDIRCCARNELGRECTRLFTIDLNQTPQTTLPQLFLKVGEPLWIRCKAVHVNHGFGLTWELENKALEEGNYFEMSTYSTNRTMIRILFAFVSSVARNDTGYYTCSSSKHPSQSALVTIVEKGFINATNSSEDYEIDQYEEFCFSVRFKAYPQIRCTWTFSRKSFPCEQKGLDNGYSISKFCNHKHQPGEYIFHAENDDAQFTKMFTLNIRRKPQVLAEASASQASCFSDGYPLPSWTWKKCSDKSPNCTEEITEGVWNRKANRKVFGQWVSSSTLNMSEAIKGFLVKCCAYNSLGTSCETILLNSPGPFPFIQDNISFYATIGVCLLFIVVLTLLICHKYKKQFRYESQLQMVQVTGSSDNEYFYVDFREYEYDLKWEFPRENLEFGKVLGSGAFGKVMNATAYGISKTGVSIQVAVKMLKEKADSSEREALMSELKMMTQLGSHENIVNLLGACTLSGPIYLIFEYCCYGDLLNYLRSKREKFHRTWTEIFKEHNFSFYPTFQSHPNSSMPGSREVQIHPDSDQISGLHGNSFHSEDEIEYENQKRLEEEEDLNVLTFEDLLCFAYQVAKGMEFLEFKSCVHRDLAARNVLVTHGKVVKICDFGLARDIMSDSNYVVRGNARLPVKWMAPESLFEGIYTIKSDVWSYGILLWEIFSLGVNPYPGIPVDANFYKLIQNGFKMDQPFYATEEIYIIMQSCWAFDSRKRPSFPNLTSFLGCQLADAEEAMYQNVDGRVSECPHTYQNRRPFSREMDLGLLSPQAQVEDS
The data set is described as follows: Inhibition of Flt3 autophosphorylation.

A further data set addresses MAP kinase p38 (Homo sapiens, UniProt O15264+Q15759+Q16539+P53778). Description: Inhibition of Mitogen-activated protein kinase p38. The format is protein assay. The essentials:
as §1

A short description of data set [6]: pharmacokinetic parameter was evaluated after oral administration of 30 mg/kg to rat. Format: ADME, organism-based. Further details: dose 30 mg/kg, route oral. The following applies: in vivo. The essentials:
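Sprague-Dawley rats, n=3, dosed orally at 30 mg/kg. Plasma drug concentrations were followed to derive Tmax (h), Cmax (µg/mL), T1/2 (h) and AUC0-∞ (µg h/mL).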

The target in data set [7] is Fibroblast growth factor receptor (Homo sapiens, UniProt P22607+P11362+P22455+P21802). Description: Inhibition of Fibroblast growth factor receptor autophosphorylation. The format is protein assay.
Data set [8] has as its target cAMP-dependent protein kinase (PKA) (Homo sapiens, UniProt P22694+P17612+P22612). Description: Inhibition of Protein kinase A (PKA). The format is protein assay. Summed up:
as §1

The next data set concerns the target Protein kinase C (PKC). The data set is described as follows: Inhibition of Protein kinase C. The format is protein assay. Summed up: as §1
Data set [9] concerns the target Dual specificity mitogen-activated protein kinase kinase 1 (Homo sapiens, UniProt Q02750). The data set is described as follows: Inhibition of Mitogen activated protein kinase kinase 1. The essentials: as §1
Data set [10] has as its target Vascular endothelial growth factor receptor 2 (Homo sapiens, UniProt P35968). The data set is described as follows: Inhibition of Vascular endothelial growth factor receptor 2 (VEGFR-2) autophosphorylation.
Data set [11] is described as follows: Plasma concentration was determined after 8 hr at a dose 30 mg/kg administered orally to rat-10. Format: ADME, organism-based. The arrangement: dose 30 mg/kg, route oral. The following applies: po. Summed up: (§2)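 Sprague-Dawley rats, n=2 per compound, dosed orally at 30 mg/kg. Plasma drug concentration measured 1 and 8 h after dosing.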
Data set [12] deals with Macrophage colony-stimulating factor 1 receptor (Homo sapiens, UniProt P07333). Description: Inhibition of Colony stimulating factor 1 receptor (CSF-1R) autophosphorylation.
The nature of data set [13]: Plasma concentration was determined after 8 hr at a dose 30 mg/kg administered orally to rat-9. The format is ADME, organism-based. Further details: dose 30 mg/kg, route oral. The note with it: po. The essentials:
as §2

Data set [14] addresses T2, Dual specificity mitogen-activated protein kinase kinase 6 (Homo sapiens, UniProt P52564).
T2 sequence (P52564 whole entry): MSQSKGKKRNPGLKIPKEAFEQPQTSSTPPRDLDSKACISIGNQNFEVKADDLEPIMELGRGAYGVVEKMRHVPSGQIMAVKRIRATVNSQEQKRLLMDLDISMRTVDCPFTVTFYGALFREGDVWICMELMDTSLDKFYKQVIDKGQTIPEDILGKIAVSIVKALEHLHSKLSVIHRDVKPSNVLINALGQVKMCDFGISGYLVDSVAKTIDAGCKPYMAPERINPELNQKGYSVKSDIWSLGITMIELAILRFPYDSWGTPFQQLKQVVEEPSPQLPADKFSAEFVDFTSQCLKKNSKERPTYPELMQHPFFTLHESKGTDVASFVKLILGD
The data set is described as follows: Inhibition of Mitogen activated protein kinase kinase 6. Summed up:
as §1

The nature of data set [15]: Plasma concentration was determined after 1 hr at a dose 30 mg/kg administered orally to rat-9. Format: ADME, organism-based. Further details: dose 30 mg/kg, route oral. The following applies: po. Summed up:
as §2

Data set [16] is described as follows: Plasma concentration was determined after 1 hr at a dose 30 mg/kg administered orally to rat-10. The format is ADME, organism-based. Further details: dose 30 mg/kg, route oral. The note with it: po. The essentials: as §2
Data set [17] is described as follows: Plasma concentration was determined after 8 hr at a dose 30 mg/kg administered orally to rat-15. The format is ADME, organism-based. Further details: dose 30 mg/kg, route oral. The note with it: po. The essentials:
as §2

A short description of data set [18]: Plasma concentration was determined after 8 hr at a dose 30 mg/kg administered orally to rat-16. The format is ADME, organism-based. The arrangement: dose 30 mg/kg, route oral. The note with it: po. The essentials: as §2
The target of data set [19] is Platelet-derived growth factor receptor (Homo sapiens, UniProt P09619+P16234). Description: Concentration required for 50% inhibition against autophosphorylation of Platelet-derived growth factor receptor beta in intact cells using a two site ELISA. Format: cell-based. (In general: An ELISA detects its analyte on a solid surface through an enzyme-linked reagent.)
A short description of data set [20]: Plasma concentration was determined after 1 hr at a dose 30 mg/kg administered orally to rat-15. Format: ADME, organism-based. The arrangement: dose 30 mg/kg, route oral. The note with it: po. Summed up: as §2
A short description of data set [21]: Lipophilicity was reported. The note with it: octanol/water. The format is physicochemical.
Data set [22] can be described thus: Plasma concentration was determined after 1 hr at a dose 30 mg/kg administered orally to rat-16. The arrangement: dose 30 mg/kg, route oral. Format: ADME, organism-based. The following applies: po. Summed up: as §2
Data set [23] can be described thus: Plasma concentration was determined after 1 hr at a dose 30 mg/kg administered orally to rat-5. The note with it: po. The format is ADME, organism-based. Further details: dose 30 mg/kg, route oral. Summed up: as §2
The nature of data set [24]: Plasma concentration was determined after 8 hr at a dose 30 mg/kg administered orally to rat-5. The format is ADME, organism-based. The arrangement: dose 30 mg/kg, route oral. The note with it: po. The essentials: as §2
Data set [25] is described as follows: Plasma concentration was determined after 8 hr at a dose 30 mg/kg administered orally to rat-6. Format: ADME, organism-based. Further details: dose 30 mg/kg, route oral. The following applies: po. The essentials: as §2
Data set [26] can be described thus: Plasma concentration was determined after 1 hr at a dose 30 mg/kg administered orally to rat-6. Format: ADME, organism-based. Further details: dose 30 mg/kg, route oral. The following applies: po. Summed up: as §2

A value given as a limit tells only on which side of the number the result lay.

Sequence of Mitogen-activated protein kinase 8 (P45983 whole entry): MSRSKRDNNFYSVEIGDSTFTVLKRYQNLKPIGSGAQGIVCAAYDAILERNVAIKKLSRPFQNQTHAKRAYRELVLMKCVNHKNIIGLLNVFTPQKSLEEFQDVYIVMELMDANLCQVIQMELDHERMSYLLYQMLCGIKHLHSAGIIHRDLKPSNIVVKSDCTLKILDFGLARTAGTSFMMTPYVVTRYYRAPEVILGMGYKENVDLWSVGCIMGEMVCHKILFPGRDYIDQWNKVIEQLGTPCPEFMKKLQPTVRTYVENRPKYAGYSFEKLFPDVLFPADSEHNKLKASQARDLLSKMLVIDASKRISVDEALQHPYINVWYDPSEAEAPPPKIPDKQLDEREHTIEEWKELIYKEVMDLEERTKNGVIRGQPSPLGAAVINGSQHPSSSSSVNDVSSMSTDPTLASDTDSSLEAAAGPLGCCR
Sequence of Dual specificity mitogen-activated protein kinase kinase 1 (Q02750 whole entry): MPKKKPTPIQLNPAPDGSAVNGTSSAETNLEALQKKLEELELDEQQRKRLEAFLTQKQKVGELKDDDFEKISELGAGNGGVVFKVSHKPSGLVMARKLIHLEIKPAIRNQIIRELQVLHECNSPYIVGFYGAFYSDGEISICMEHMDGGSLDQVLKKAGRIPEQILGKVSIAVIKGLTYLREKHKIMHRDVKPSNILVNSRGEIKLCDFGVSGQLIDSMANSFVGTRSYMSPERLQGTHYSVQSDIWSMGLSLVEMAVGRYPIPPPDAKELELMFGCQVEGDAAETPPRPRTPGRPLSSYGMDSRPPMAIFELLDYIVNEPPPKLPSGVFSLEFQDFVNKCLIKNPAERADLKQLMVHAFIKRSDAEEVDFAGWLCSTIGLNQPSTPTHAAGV
Sequence of Proto-oncogene tyrosine-protein kinase Src (P12931 2-536 limits assumed): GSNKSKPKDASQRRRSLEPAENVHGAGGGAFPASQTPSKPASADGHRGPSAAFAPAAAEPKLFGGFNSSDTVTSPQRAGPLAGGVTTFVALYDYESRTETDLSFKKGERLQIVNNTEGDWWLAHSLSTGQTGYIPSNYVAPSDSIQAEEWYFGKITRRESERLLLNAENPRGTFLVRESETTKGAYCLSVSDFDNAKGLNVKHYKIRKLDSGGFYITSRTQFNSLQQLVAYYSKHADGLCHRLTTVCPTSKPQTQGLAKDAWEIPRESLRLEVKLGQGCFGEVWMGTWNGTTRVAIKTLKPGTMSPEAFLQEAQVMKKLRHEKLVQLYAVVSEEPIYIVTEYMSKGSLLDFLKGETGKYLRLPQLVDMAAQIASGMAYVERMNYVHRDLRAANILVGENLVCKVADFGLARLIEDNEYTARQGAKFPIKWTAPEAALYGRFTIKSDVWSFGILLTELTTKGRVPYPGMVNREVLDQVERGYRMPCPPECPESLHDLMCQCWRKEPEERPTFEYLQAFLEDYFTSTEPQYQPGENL
Sequence of Vascular endothelial growth factor receptor 2 (P35968 whole entry): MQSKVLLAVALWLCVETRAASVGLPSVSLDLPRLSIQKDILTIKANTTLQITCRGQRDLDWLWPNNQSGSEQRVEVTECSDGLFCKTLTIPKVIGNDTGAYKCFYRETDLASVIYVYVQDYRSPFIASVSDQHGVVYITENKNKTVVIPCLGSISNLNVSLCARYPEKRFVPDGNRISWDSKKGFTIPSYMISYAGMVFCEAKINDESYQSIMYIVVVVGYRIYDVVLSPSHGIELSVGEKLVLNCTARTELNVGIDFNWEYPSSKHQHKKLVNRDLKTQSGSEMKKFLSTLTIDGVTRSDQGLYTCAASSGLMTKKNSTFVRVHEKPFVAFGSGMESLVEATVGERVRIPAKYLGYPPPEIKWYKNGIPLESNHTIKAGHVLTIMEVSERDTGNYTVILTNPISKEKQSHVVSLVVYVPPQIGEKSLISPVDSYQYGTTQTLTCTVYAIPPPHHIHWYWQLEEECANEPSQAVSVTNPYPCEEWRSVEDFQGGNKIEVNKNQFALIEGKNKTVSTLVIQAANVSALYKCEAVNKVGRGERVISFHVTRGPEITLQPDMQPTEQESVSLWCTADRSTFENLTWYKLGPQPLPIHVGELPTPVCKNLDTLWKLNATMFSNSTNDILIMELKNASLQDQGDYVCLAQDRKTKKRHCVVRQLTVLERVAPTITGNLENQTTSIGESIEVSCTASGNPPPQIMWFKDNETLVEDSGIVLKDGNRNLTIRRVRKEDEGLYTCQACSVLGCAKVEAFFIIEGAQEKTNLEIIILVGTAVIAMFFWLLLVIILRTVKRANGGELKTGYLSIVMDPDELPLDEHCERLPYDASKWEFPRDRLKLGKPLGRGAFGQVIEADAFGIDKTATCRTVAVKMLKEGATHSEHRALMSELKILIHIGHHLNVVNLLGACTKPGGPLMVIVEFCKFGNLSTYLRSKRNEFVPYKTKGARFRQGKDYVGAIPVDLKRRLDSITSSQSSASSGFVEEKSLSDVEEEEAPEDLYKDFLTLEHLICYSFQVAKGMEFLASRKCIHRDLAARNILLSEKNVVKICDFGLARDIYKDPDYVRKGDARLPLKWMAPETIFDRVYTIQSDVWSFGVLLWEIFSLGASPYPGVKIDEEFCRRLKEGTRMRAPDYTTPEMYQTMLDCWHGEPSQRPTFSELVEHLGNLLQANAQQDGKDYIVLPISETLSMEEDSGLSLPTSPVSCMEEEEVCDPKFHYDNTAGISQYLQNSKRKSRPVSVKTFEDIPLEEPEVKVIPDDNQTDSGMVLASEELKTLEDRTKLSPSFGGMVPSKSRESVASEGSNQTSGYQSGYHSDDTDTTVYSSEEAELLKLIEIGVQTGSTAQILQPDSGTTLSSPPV
Sequence of Macrophage colony-stimulating factor 1 receptor (P07333 whole entry): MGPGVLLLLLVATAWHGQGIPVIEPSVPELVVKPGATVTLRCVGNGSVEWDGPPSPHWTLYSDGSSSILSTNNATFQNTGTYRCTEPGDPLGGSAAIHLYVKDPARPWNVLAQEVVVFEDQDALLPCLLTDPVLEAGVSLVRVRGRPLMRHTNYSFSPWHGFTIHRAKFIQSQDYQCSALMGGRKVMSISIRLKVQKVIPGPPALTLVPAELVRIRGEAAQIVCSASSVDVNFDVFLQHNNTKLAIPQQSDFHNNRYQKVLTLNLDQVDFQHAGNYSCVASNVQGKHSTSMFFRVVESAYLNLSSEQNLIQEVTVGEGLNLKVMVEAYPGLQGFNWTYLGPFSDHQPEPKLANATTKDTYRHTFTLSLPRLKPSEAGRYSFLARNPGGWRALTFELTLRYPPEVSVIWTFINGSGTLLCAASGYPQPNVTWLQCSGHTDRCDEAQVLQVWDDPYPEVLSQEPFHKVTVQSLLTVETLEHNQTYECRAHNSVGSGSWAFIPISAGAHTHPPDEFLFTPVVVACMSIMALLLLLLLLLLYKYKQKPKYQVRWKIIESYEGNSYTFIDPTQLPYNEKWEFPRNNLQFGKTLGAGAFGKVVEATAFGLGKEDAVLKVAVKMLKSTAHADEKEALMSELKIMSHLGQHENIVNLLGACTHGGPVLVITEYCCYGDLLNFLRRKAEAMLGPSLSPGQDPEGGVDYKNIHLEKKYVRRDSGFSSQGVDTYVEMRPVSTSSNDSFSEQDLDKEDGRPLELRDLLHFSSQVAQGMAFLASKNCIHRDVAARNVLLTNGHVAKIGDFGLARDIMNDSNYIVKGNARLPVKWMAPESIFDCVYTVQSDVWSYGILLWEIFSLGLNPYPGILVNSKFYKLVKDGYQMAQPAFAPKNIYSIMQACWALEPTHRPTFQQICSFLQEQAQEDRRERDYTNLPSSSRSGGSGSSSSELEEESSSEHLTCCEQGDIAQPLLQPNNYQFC

As usually defined, the AUC is the area under the concentration-time curve, a measure of exposure. The low end stands for less exposure, the high end for more exposure. As a reminder, the Cmax is the peak of the concentration-time curve. In general, Tmax refers to the time at which the peak concentration occurs. A word on the half-life: it is the time in which the quantity being followed falls by half. The low end stands for fast loss, the high end for slow loss. As for `COc1cc2ncnc(N3CCN(/C(S)=N\Cc4ccc5c(c4)OCO5)CC3)c2cc1OC`, the IC50 was > 30 µM in data set [1]; > 30 uM l-1 in data set [2]; > 30 µM in data set [3]; > 30 uM l-1 in data set [4]; 14.9 µM in data set [5]; > 30 uM l-1 against MAP kinase p38. The IC50 is 160 uM l-1 in data set [7]; > 30 uM l-1 in data set [8]; > 30 uM l-1 on Protein kinase C (PKC); > 30 µM in data set [9]; 17.3 µM in data set [10]; > 30 µM in [12]. Moreover, in data set [14], the IC50 was > 30 µM. This compound also gave an exposure (AUC) in [6] of 89900 ng·h/mL. The concentration in data set [6] peaked (Cmax) at 14500 ng/mL. Further, the Tmax in data set [6] turned out to be 3.33 h. The same compound had a half-life in data set [6] of 3.92 h. The concentration at 8 h in [11] was found to be 3600 ng/mL; in [13], 2400 ng/mL. The concentration at 1 h turned out to be 5100 ng/mL in data set [15] and 5900 ng/mL in [16].

What is called logD is lipophilicity at a set pH, counting ionised and neutral species. In turn, `COc1cc2ncnc(N3CCN(C(=S)NCc4ccco4)CC3)c2cc1OC` came in with a concentration at 8 h in data set [17] of 1200 ng/mL. In addition, the concentration at 8 h in [18] was 1400 ng/mL. Also, in data set [6], the AUC was determined as 95800 ng·h/mL, the Cmax stood at 7200 ng/mL, the Tmax turned out to be 3.67 h and the half-life is 3.33 h. This compound yielded an IC50 in data set [19] of 0.33 µM. In data set [20], the concentration at 1 h was determined as 3000 ng/mL. The compound further gave a pH-dependent lipophilicity (logD) in data set [21] of 2.75. In [22], this compound registered a concentration at 1 h of 3700 ng/mL.

`COc1cc2ncnc(N3CCN(C(=S)NCc4ccc(Cl)cc4)CC3)c2cc1OC`: the results for the concentration at 1 h in [23] and in data set [26] were 2400 ng/mL and < 100 ng/mL, respectively. For the same compound, the concentration at 8 h in data set [24] was 1300 ng/mL; in data set [25] it was < 100 ng/mL. Besides, the IC50 in [19] amounted to 0.07 µM.

The record behind these values is ChEMBL document CHEMBL1136005 (J Med Chem, 2002).
